An excerpt weighted towards active compounds, which were near 1.6% of everything screened.
PLCb3 inh: blocks human PLC-beta3 enzyme activity | Q01970 | Purified PLC-beta3, fluorogenic substrate, fluorescence | inhibition, % at 12.2 µM | hit rate 0.18% among 370,000; in the data active = inhibition above about 11%;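 note: 0% = median of compound wells on plate and 100% = full blocker control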
HGIII-sPLA2 inh: Blocks human group III sPLA2 activity; hit rate 0.56% among 370,000; inhibition, % at 12.2 µM; QFRET BODIPY PC-A2 liposome hydrolysis, fluorescence; AID 743126; Q9NZ20;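 active = inhibition above mean plus 3 SD of compounds lying within the high and low control bounds, cut at about 19% in these data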;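 note: 0% = median of test compound wells and 100% = no enzyme DMSO wells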
procasp3 activ: procaspase-3 (human) activation; hit rate 0.11% among 330,000; recombinant procaspase-3 D3A, Ac-DEVD-pNA absorbance 405 nm; activation, % at 8.5 µM; P42574;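 active = activation above the mean of all tested compounds plus 3 SD, cut at about 21% in these data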;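 note: 0% = DMSO alone and 100% = DMSO wells spiked with extra 5 µM PC-3 D3A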
Target sequence (P42574 whole entry D9A/D28A/D175A): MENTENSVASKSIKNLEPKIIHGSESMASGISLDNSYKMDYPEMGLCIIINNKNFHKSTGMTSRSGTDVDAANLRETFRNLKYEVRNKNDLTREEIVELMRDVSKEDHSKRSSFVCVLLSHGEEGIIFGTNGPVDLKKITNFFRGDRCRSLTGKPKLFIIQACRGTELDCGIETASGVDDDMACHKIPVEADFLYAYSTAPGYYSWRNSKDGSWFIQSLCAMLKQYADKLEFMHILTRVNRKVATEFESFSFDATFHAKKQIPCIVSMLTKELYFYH
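Assay system: Procaspase-3 D3A mutant, all three cleavage aspartates alanine. Buffer or medium: Zinc-free HEPES saline buffer with Triton X-100. Times: 1 h compound preincubation, 2 h substrate hydrolysis at 25 °C. Measured by: 405 nm absorbance of p-nitroaniline, reads at 0 and 120 min. Read-out basis: percent activation relative to control range. Replicates: singlicate.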
PLCg1 inh: inhibitors of human phospholipase C gamma1 | P19174 | inhibition, % at 12.2 µM | purified PLC-gamma1, fluorogenic substrate, fluorescence | hit rate 0.84% among 370,000
procasp7 counter: activates human procaspase-7, counter-screen for procaspase-3 activators | P55210 | recombinant procaspase-7, Ac-DEVD-pNA absorbance 405 nm; D23A/D198A/D206A triple mutant, cannot self-cleave; scale: DMSO 0, 5 µM enzyme 100 | activation, % at 8.5 µM | hit rate 0.093% among 330,000 | AID 463210;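 active = percent activation above the screen-wide mean plus 3 SD, cut at about 25% in these data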
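Replicates: singlicate. Assay system: Procaspase-7 triple mutant (PC-7 D3A). Signal: 405 nm absorbance of p-nitroaniline. Times: 1 h preincubation, 2 h reaction. Buffer or medium: Zinc-free HEPES pH 7.4 with 300 mM NaCl, 0.01% Triton X-100. Also added: DEVD-pNA substrate. Benchmarks: DMSO wells as 0%, DMSO with 5 µM added PC-7 as 100%.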
PLCg1 ctr: inhibits human PLC-gamma1 in PLC-beta3 counter-screen; hit rate 3.1% among 3,300; inhibition, % at 12.3 µM; purified PLC-gamma1, fluorogenic substrate, fluorescence; shares compounds with PLCg1 inh
PLCbeta3 conf: human PLC-beta3 inhibition, confirmation; purified PLC-beta3, fluorogenic substrate fluorescence; hit rate 1% among 3,300; inhibition, % at 12.3 µM; shares compounds with PLCg1 inh; in the data active = inhibition above about 11%
The depositor's hits bear a star; / = no result given; ! = not confirmed by another sample. Cut-off read from the data, not from the text of the source, unless noted: active = inhibition above about 9.5%; inactive = the rest.

SMILES	PLCb3 inh	HGIII-sPLA2 inh	procasp3 activ	PLCg1 inh	procasp7 counter	PLCg1 ctr	PLCbeta3 conf
CC(C)N(CCO)C(=O)CCc1nnc(Cc2cccc(C(F)(F)F)c2)o1	-2	-1	-6	9.7*	1	-1	1
N#CCCC1(CCC#N)c2ccccc2C(=O)c2ccccc21	5	3	/	0	/	/	/
CCn1c(-c2ccc3[nH]c(C)c(C)c3c2)n[nH]c1=S	-10	13	-14	-4	-25	/	/
COc1ccc(CN(C)CC(=O)Nc2ccc(Cl)cc2C(F)(F)F)c(OC)c1	-1	12	-8	13*	-1	-2	1
S=c1nc(C23CC4CC(CC(C4)C2)C3)[nH][nH]1	7	-15	-5	12*	-9	-3	1
CCCCCC(=O)Nc1ccc(N2CCN(S(C)(=O)=O)CC2)cc1	4	3	0	9.7*	-2	-6	-4
CC(C)(C)OC(=O)N1CCN(C(=O)c2[nH]cnc2C(=O)Nc2cccc(Cl)c2)CC1	1	5	-2	9.7*	-1	-5	-3
CN(C)S(=O)(=O)c1ccc(NC(=O)COC(=O)CC2CC3CCC2C3)cc1 (stereo unspecified)	3	-17	0	9.8*	0	-7	-3
CCCCn1nnnc1C(c1ccccc1)N1CCN(c2cccc(C(F)(F)F)n2)CC1 (stereo unspecified)	-1	-1	/	10*	/	-8	-8
CCOc1ccccc1N(C(=O)c1snc(C(N)=O)c1N)C(C(=O)NCc1ccccc1)c1ccc(O)cc1 (stereo unspecified)	-143	-29	/	-104	/	/	/
COCCCNC(=O)C(Cc1ccccc1)NS(=O)(=O)c1ccc2c(c1)c(=O)n(C)c(=O)n2C (stereo unspecified)	3	1	-4	1	7	/	/
Cc1nc([N+](=O)[O-])c(Sc2nc3ccc([N+](=O)[O-])cc3[nH]2)n1Cc1ccccc1	6	-15	-1	12*	6	3	-1
O=C(NCCCN1CCOCC1)c1ccccc1	6	9	3	12*	9	-2	2
Nc1nc(SCC(=O)c2ccc(Cl)cc2)c2ncn(C3OC(CO)C(O)C3O)c2n1 (stereo unspecified)	-14	-37	/	-9	/	/	/
CC(C)(C)NC(=O)[C@@H]1C[C@@H]2CCCC[C@@H]2CN1C[C@@H](O)[C@H](Cc1ccccc1)NC(=O)[C@H](CC(N)=O)NC(=O)c1ccc2ccccc2n1	0	-37	-3	9.7*!	-6	-8	-5
Cc1cn([C@H]2C[C@H](O)[C@@H](CNC(=O)[C@H](N)Cc3cscn3)O2)c(=O)[nH]c1=O	-3	4	/	-2	/	/	/
O=C(COC(=O)CC12CC3CC(CC(Br)(C3)C1)C2)NC(=O)NCc1ccco1	7	5	-1	11*	11	-7	-6
O=C(COC(=O)c1cc(Cl)ccc1O)NC(=O)NCc1ccccc1	-7	0	2	0	-3	/	/
CCSc1ccc([C@@H]2[C@H]3C(=O)N(C)C(=O)[C@H]3[C@]3(C(=O)OC)CCCCN23)cc1	3	-21	-3	10*	1	-6	-4
COc1ccc(OC)c(NC(=O)CNC(c2ccccc2)c2ccccc2)c1	3	7	-1	13*	12	-6	-2
Cn1c(C(O)c2ccc(Cl)cc2)nc(Cl)c1Cl (stereo unspecified)	2	1	-2	11*	1	-8	-1
O=c1cc(-c2ccccc2)[nH]n1-c1ccccc1	-14	2	/	-1	/	/	/
C[C@H](CO)N1C[C@H](C)[C@@H](CN(C)Cc2ccc(C(=O)O)cc2)Oc2c(cccc2N(C)C)C1=O	-1	-4	-1	-2	2	/	/
CCc1cccc2c1NC1(CCCC1)CC2C (stereo unspecified)	4	6	-1	10*	4	4	-4
CN1C(=O)C2(NCCc3c2[nH]c2ccccc32)c2ccccc21 (stereo unspecified)	0	-1	1	3	-6	/	/
